Bioassay records from PubChem BioAssay.
HKDC1 inh = blocks human hexokinase HKDC1 activity | recombinant HKDC1, G6PDH/diaphorase resazurin coupled fluorescence | inhibition, % at 20 µM | hit rate 0.16% among 340,000 | AID 493160;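 active means inhibition above about 35% when tested at 20 µM, limit read from the data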;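 further: plate controls were DMSO wells with enzyme for no effect and DMSO wells lacking enzyme for full effect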
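Material – in-house recombinant HK5 (HKDC1) enzyme · Quantity – HKDC1 at 5 µg/mL · Buffer or medium – pH 8.0 Tris buffer with 10 mM MgCl2 · Reagent – glucose with 1 mM ATP · Dosing – single 20 µM dose · Times – reaction time 90 min, room temperature, protected from light · Technique – resorufin fluorescence at 613 nm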
M18AAP inhibitor = PfM18AAP enzyme inhibition; recombinant PfM18AAP, H-Glu-NHMec fluorogenic cleavage; inhibition, % at 7.35 µM; hit rate 1.2% among 290,000; AID 1822;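 active means inhibition above the campaign mean inhibition over all tested compounds plus 3 SD, cut at about 28% in these data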;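 further: 0% = plate median of test compound wells and 100% = 2 mM ZnCl2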
Neddyl block = blocks human cullin neddylation; inhibition, % at 25 µM; hit rate 0.58% among 360,000; P61081+Q13564; TR-FRET cullin neddylation, biochemical; in the data active means inhibition above about 36%
Target sequence (P61081 whole entry, looked up): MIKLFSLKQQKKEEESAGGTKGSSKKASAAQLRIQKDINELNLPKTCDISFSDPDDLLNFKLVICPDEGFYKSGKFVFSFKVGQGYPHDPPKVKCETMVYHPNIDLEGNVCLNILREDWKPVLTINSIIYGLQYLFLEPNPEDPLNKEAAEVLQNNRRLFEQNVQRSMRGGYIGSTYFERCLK
Target sequence (Q13564 whole entry, looked up): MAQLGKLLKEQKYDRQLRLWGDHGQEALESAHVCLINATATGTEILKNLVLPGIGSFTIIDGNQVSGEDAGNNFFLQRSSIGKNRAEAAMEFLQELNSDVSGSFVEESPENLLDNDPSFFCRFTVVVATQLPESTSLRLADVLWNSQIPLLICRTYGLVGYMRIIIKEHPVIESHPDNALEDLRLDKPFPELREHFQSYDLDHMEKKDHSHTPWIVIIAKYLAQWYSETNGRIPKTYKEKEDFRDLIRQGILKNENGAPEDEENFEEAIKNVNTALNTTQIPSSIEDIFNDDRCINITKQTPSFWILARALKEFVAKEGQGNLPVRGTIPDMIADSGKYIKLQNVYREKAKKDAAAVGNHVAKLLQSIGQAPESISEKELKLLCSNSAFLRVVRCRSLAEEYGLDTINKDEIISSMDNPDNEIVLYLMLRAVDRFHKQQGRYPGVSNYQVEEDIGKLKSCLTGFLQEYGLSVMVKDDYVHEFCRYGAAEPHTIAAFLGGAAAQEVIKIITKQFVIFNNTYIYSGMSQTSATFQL
PfGluPho inh = PfG6PD (Plasmodium falciparum) enzyme inhibition; PfGluPho enzyme, NADPH resazurin-diaphorase fluorescence; inhibition, % at 20 µM; hit rate 0.78% among 350,000;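 active means inhibition reaching at least a set limit at 20 µM in the primary screen, cut at about 59% in these data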;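 further: 0% = DMSO wells with substrate and 100% = DMSO wells lacking glucose-6-phosphate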
PfGluPho conf = confirmation of Plasmodium falciparum G6PD inhibitors; shares compounds with PfGluPho inh; recombinant PfGluPho, NADPH-diaphorase-resazurin fluorescence; inhibition, % at 20 µM; hit rate 34% among 2,400; AID 504753;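 active means inhibition of at least 50% at 20 µM in any single replicate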;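 further: 0% = DMSO with substrate and 100% = DMSO lacking glucose-6-phosphate substrate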
Diaphorase 10uM = counter-screen for P. falciparum G6PD inhibitors: diaphorase inhibitors, oxidizers | shares compounds with PfGluPho inh | diaphorase-coupled resazurin reduction, fluorescence, NADPH 10 uM | inhibition, % at 20 µM | hit rate 39% among 820 | AID 504862;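 active means average inhibition reaching 50% or more with the compound at 20 µM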;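 further: resorufin red fluorescence formed as diaphorase reduces resazurin using NADPH; 0% = DMSO with enzyme and 100% = DMSO without enzyme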
Diaphorase 30uM = diaphorase inhibition or oxidation at 30 uM NADPH; Diaphorase/resazurin coupled assay, resorufin fluorescence; shares compounds with PfGluPho inh; AID 504863; hit rate 29% among 820; inhibition, % at 20 µM;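 active means inhibition averaging 50% or more, tested at 20 µM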;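 further: 0% = DMSO with enzyme and 100% = DMSO wells lacking diaphorase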
An asterisk follows results filed as active; i = inactive; . = not tested or not shown. Shown are actives, neighbours in structure and some others; about 2.2% of the full set was active somewhere.

SMILES	HKDC1 inh	M18AAP inhibitor	Neddyl block	PfGluPho inh	PfGluPho conf	others
Cc1ccc(S(=O)(=O)N2CCN=C2SCc2ccccc2)cc1	4	-13	-6	69*	24
CCn1c(N)c(C(=O)NCc2ccc3c(c2)OCO3)sc1=S	-1	-7	-14	74*	33
C=CCSc1nnc(NC(=O)c2ccc3c(c2)OCCO3)s1	.	.	-160	99*	31
O=C1Nc2cc(C(=O)NCCCN3CCCC3)ccc2S/C1=C\c1ccccc1	1	-2	0	105*	98*	Diaphorase 10uM=-5;Diaphorase 30uM=-16
COCCNc1cc(C)c(C#N)c2nc3ccccc3n12	-2	5	.	4	.
Nc1c(C(=O)Nc2ccc(Cl)c(C(=O)O)c2)sc2nc3c(cc12)CCCC3	6	9	.	59*	10
CCc1ccc(N2C(=O)C3ON(c4ccccc4)C(c4ccco4)C3C2=O)cc1 (stereo not given)	1	5	0	4	.
CC(C)Cn1c(N)c(C(=O)COC(=O)c2cc(-c3ccco3)nc3ccccc23)c(=O)n(C)c1=O	24	-2	-24	71*	4
O=C(CCN1N=C(c2ccccc2)CCC1=O)NCCCN1CCOCC1	-10	-2	6	9	.
CC1N(C(=O)N2CCOCC2)CCN1S(=O)(=O)c1ccc(Cl)cc1 (stereo not given)	-6	-22	2	-1	.
CCOC(=O)Cc1csc(NC(=O)CSc2nnc(-c3ccncc3)o2)n1	-12	21	-9	-8	.
Cc1ccc(/C=N/NC(=O)CCCOc2ccc(Cl)cc2Cl)cc1	10	3	8	67*	35
Cc1cccc(-n2c(CCn3nc(C)c([N+](=O)[O-])c3C)n[nH]c2=S)c1	-3	18	-2	45	.
Cc1ccc(NC(=O)c2cc(N3C(=O)C=CC3=O)ccc2N2CCOCC2)cc1	-8	1	23	80*	96*	Diaphorase 10uM=5;Diaphorase 30uM=-16
COc1ccc(-c2cc3ccc(OC)cc3cn2)cc1	4	.	-112	30	.
CC1CN(C(=O)NCc2ccccc2)c2cc(Cl)ccc2O1 (stereo not given)	-6	2	-1	13	.
CCOc1cc(C)nc(N2CCC(C(=O)NC3CC3)CC2)n1	-4	.	5	-7	.
O=c1c2ccccc2nc(-c2ccco2)n1/N=C/c1ccccc1O	10	1	8	-9	.
CN(C)S(=O)(=O)c1ccc(N2CCCC2)c(C(=O)N2CCN(S(=O)(=O)c3ccccc3F)CC2)c1	-2	.	2	0	.
Cc1ccc(/C=N/NC(=O)CSCc2ccc(Cl)cc2)cc1	7	0	-12	59*	12
Clc1ccc2nc(SCc3nnc(-c4ccccc4)o3)[nH]c2c1	8	-2	5	113*	44
O=c1cc(CSc2nc3cc(Cl)ccc3o2)nc2sccn12	11	5	-1	80*	38
O=C(O)c1cc(NC(=O)c2ccc(Cl)c([N+](=O)[O-])c2)cc(C(=O)O)c1	-3	5	-40	5	.
COc1ccc(CN(C)S(=O)(=O)c2nnc(NC(=O)c3cccc(OC)c3)s2)cc1	11	3	-174	96*	62*	Diaphorase 10uM=56*;Diaphorase 30uM=60*
Cc1cc(O)c(C(=O)/C=C/c2cccc([N+](=O)[O-])c2)c(=O)o1	10	9	-17	-5	.
SMILES	HKDC1 inh	M18AAP inhibitor	Neddyl block	PfGluPho inh	PfGluPho conf	others
O=C(CNC(=O)C1COc2ccccc2O1)N/N=C\c1ccccc1Cl (stereo not given)	0	6	9	60*	-2
COc1ccc(C(=O)NNC(=O)c2cc3ccccc3cc2O)cc1	-2	.	34	-12	.
Cc1ccnc(NS(=O)(=O)c2ccc3ccccc3c2)n1	-3	-1	0	24	.
Cc1oc(C(C)(C)C)cc1C(=O)N1CCN(c2ncccc2C(F)(F)F)CC1	2	-7	5	16	.
COc1cccc(C(=O)Nc2nnc(S(=O)(=O)N(C)Cc3ccc(F)cc3)s2)c1	0	-7	-10	80*	48
O=C(Nc1ccc(N2CCOCC2)c(S(=O)(=O)Nc2ccc(Cl)cc2)c1)c1cnccn1	-7	10	-2	73*	18
